Data on three molecules can be found in ChEMBL document CHEMBL1208665, “Discovery of new 1,3,5-triazine scaffolds with potent activity against Mycobacterium tuberculosis H37Rv” (Eur J Med Chem, 2010).

Values after ≈ are worked out from the molar mass of the structure shown.

A short description of data set [1]: (§1) Cytotoxicity against Vero cells after 24 hrs by MTS assay. Format: cell-based. As to conditions: chlorocebus sabaeus, Vero cells; read-out: MIC. The procedure, abridged:
(§2)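 VERO cells were seeded at 20,000/well in MEM + 10% FBS with antibiotics and left to adhere overnight at 37 °C, 5% CO₂. Compound dilutions were added in MEM + 10% FBS for 24 h, with DMSO as negative control and a known toxic compound as positive control. Read-out was MTS, 2 h, A490, with DMSO wells taken as 100% survival.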
On the technique in general: Tetrazolium assays rely on reduction of a dye to a coloured formazan, in cell work by metabolically active cells.

In data set [2] the test system is Mycobacterium tuberculosis. The experiment in a line: Antimycobacterial activity against Mycobacterium tuberculosis H37Rv […] after 4 weeks. Type of data set: functional. The procedure, abridged:
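Agar-slant dilution against H37Rv. Compounds from 1.0 mg/mL DMSO stock, two-fold serial dilutions, were incorporated into OADC-supplemented medium (2 mL/tube final) and solidified slanted. Inoculum spread on the surface, incubated 37 °C for 4 weeks. Drug-free tubes served as control. MIC is the lowest concentration giving complete growth inhibition relative to the inoculum used.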

Data set [3] is described as follows: Cytotoxicity against mouse BMDM after 48 hrs by MTS assay. Type of data set: cell-based. As to conditions: for Activity: bmdm, 48 h. The procedure, abridged:
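Mouse femur bone marrow was flushed with DMEM + 10% FBS, 15% L-929 conditioned supernatant and non-essential amino acids. Cells were plated at 10⁵/well, medium was changed every 3rd day, and cells were used at day 5. Compounds were added in antibiotic-free FBS-DMEM for 48 h at 37 °C, 5% CO₂. Read-out was MTS, 2 h, A490, with DMSO wells taken as 100% survival.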

For another data set, the system named is Vero. Described as §1. Format: cell-based. As to conditions: chlorocebus sabaeus, vero, 24 h. The method, boiled down: as §2

A word on the MIC: it is the lowest concentration that inhibits growth of the organism. A higher MIC goes with weaker potency. Regarding `CCCNc1nc(NCCC)nc(N2CCCCC2)n1`, the MCC at 24 h in data set [1] was greater than 12.5 µg/mL. Moreover, in data set [2], the MIC came out at 12.5 µg/mL (≈ 44.9 µM). The MCC at 48 h in data set [3] (BMDM (bone marrow-derived macrophages), read-out: MIC) is greater than 12.5 µg/mL.
For `O=C(NNc1nc(Nc2ccccc2)nc(N2CCOCC2)n1)c1ccncc1`, the Activity entry (in the data set with Vero; in data set [3]) was “Non-toxic” throughout. This molecule yielded an MIC in data set [2] of 1.56 µg/mL (≈ 3.98 µM).
As to `NNC(=O)c1ccncc1` [ISONIAZID], the Activity entry (in the data set with Vero; in data set [3]) was “Non-toxic” in each case. Moreover, the MIC in data set [2] was 0.025 µg/mL (≈ 0.182 µM).
